Source: ChEMBL document CHEMBL3808334, “Synthesis and in vitro evaluation of novel triazine analogues as anticancer agents and their interaction studies with bovine serum albumin” (Eur J Med Chem, 2016)

Key:
Type in all cases: functional
SR = test: Growth inhibition of human SR cells assessed as cell growth at 10^-4 M incubated for 48 hrs by sulforhodamine B assay; details: read-out: Activity
[1] = Growth inhibition of human HOP62 cells assessed as cell growth at 10^-7 M incubated for 48 hrs by sulforhodamine B assay; details: HOP-62, 48 h, read-out: Activity
Malme-3M [2] = test: Growth inhibition of human MALME-3M cells assessed as cell growth at 10^-8 M incubated for 48 hrs by sulforhodamine B assay; details: read-out: Activity
[3] = Growth inhibition of human SF268 cells assessed as cell growth at 10^-4 M incubated for 48 hrs by sulforhodamine B assay; details: SF-268, 48 h, read-out: Activity
[4] = Growth inhibition of human PC3 cells assessed as cell growth at 10^-8 M incubated for 48 hrs by sulforhodamine B assay; details: PC-3, 48 h, read-out: Activity
CCRF-CEM = test: Growth inhibition of human CCRF-CEM cells incubated for 48 hrs by sulforhodamine B assay
In short: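 Leukemia line in the five-dose format: five concentrations from 10-fold or ½-log serial dilutions. Plated at 5,000–40,000 cells per well, preincubated 24 h, then compound added for 48 h at 37 °C, 5% CO₂. Sulforhodamine B absorbance read at 515 nm. Growth is computed against time-zero (Tz) and control (C) readings; GI₅₀ is where [(Ti−Tz)/(C−Tz)]×100 = 50.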

M14 = test: Growth inhibition of human M14 cells assessed as cell growth at 10^-4 M incubated for 48 hrs by sulforhodamine B assay; details: M14, 48 h, read-out: Activity
[5] = Growth inhibition of human HOP62 cells assessed as cell growth at 10^-4 M incubated for 48 hrs by sulforhodamine B assay; details: HOP-62, 48 h, read-out: Activity
K562 = test: Growth inhibition of human K562 cells assessed as cell growth at 10^-8 M incubated for 48 hrs by sulforhodamine B assay; details: K562, 48 h, read-out: Activity
[6] = Growth inhibition of human OVCAR3 cells assessed as cell growth at 10^-8 M incubated for 48 hrs by sulforhodamine B assay; details: OVCAR-3, 48 h, read-out: Activity
NCI-H522 = test: Growth inhibition of human NCI-H522 cells assessed as cell growth at 10^-5 M incubated for 48 hrs by sulforhodamine B assay; details: NCI-H522, 48 h, read-out: Activity
786-0 = test: Growth inhibition of human 786-0 cells incubated for 48 hrs by sulforhodamine B assay; details: 786-0, 48 h
In short: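 Five-dose assay: five concentrations from 10-fold or ½-log serial dilutions. Cells are plated at 5,000–40,000 per well according to doubling time, grown 24 h, then exposed 48 h at 37 °C, 5% CO₂. Fixed with cold 50% TCA (final addition) for 60 min at 4 °C and stained with 0.4% SRB in 1% acetic acid. Bound dye is solubilized in 10 mM Tris base and read at 515 nm. GI₅₀ is where [(Ti−Tz)/(C−Tz)]×100 = 50, with a time-zero plate as Tz.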

[7] = Growth inhibition of human SF268 cells assessed as cell growth at 10^-5 M incubated for 48 hrs by sulforhodamine B assay; details: SF-268, 48 h, read-out: Activity
[8] = Growth inhibition of human PC3 cells assessed as cell growth at 10^-6 M incubated for 48 hrs by sulforhodamine B assay; details: PC-3, 48 h, read-out: Activity
NCI-H23 = test: Growth inhibition of human NCI-H23 cells assessed as cell growth at 10 uM incubated for 48 hrs by sulforhodamine B assay; details: NCI-H23, 48 h, read-out: Activity
[9] = Growth inhibition of human LOXIMVI cells assessed as cell growth at 10^-6 M incubated for 48 hrs by sulforhodamine B assay; details: LOX IMVI, read-out: Activity
Malme-3M [10] = test: Growth inhibition of human MALME-3M cells assessed as cell growth at 10^-6 M incubated for 48 hrs by sulforhodamine B assay; details: read-out: Activity
U-251 = test: Growth inhibition of human U251 cells assessed as cell growth at 10 uM incubated for 48 hrs by sulforhodamine B assay; details: U-251, 48 h, read-out: Activity
SK-MEL-5 = test: Growth inhibition of human SK-MEL-5 cells assessed as cell growth at 10^-5 M incubated for 48 hrs by sulforhodamine B assay; details: SK-MEL-5, 48 h, read-out: Activity
[11] = Growth inhibition of human HL-60(TB) cells incubated for 48 hrs by sulforhodamine B assay; details: HL-60, 48 h
In short: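 Five-concentration, 48 h SRB screen (10-fold or ½-log dilutions from a 400× DMSO concentrate; 24 h preincubation at 37 °C, 5% CO₂; time-zero plate; A515). GI50 was solved from (Ti−Tz)/(C−Tz)×100 = 50. TGI was taken where Ti = Tz, and LC50 from (Ti−Tz)/[…].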

SK-MEL-2 = test: Growth inhibition of human SK-MEL-2 cells assessed as cell growth at 10^-4 M incubated for 48 hrs by sulforhodamine B assay; details: SK-MEL-2, 48 h, read-out: Activity
[12] = Growth inhibition of human SKOV3 cells assessed as cell growth at 10^-7 M incubated for 48 hrs by sulforhodamine B assay; details: SK-OV-3, 48 h, read-out: Activity
T47D = test: Growth inhibition of human T47D cells assessed as cell growth at 10^-5 M incubated for 48 hrs by sulforhodamine B assay; details: read-out: Activity
[13] = Growth inhibition of human UACC62 cells assessed as cell growth at 10^-4 M incubated for 48 hrs by sulforhodamine B assay; details: UACC-62, 48 h, read-out: Activity
[14] = Growth inhibition of human UO31 cells incubated for 48 hrs by sulforhodamine B assay; details: UO-31, 48 h
In short: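 Cells were plated at 5,000–40,000 per well according to doubling time and preincubated 24 h at 37 °C in 5% CO2; time-zero plates were then TCA-fixed. Five concentrations (10-fold or ½-log dilutions, DMSO stock) were incubated 48 h. Cells were TCA-fixed, stained with 0.4% SRB and read at 515 nm. GI50 was taken where [(Ti−Tz)/(C−Tz)]×100 = 50.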

[15] = read-out: LC50 (the source's name)
[16] = read-out: pLC50 (the source's name) (converted)

**Q.** For `c1ccc(-c2nc(Nc3ccc(-c4nc5ccccc5[nH]4)cc3)nc(N3CCOCC3)n2)cc1`, which growth at 100 µM (SR) is on record?
**A.** -28%

**Q.** And the growth at 0.1 µM [1]?
**A.** 93%

**Q.** What about the growth at 0.01 µM (Malme-3M [2]) of the same compound?
**A.** 106%

**Q.** What about the growth at 100 µM [3] of the same compound?
**A.** -78%

**Q.** And the growth at 0.01 µM [4]?
**A.** 99%

**Q.** And the GI50 (CCRF-CEM; read-out: GI50)?
**A.** 544 nM

**Q.** What about the CC50 (CCRF-CEM; [15]) of the same compound?
**A.** > 100000 nM

**Q.** What about the TGI (CCRF-CEM; read-out: TGI) of the same compound?
**A.** 3120 nM

**Q.** What about the GI50 (CCRF-CEM; read-out: pGI50 (converted)) of the same compound?
**A.** 550 nM

**Q.** What about the CC50 (CCRF-CEM; [16]) of the same compound?
**A.** > 100000 nM

**Q.** And the TGI (CCRF-CEM; read-out: pTGI (converted))?
**A.** 3090 nM

**Q.** And the growth at 100 µM (M14)?
**A.** -79%

**Q.** What about the growth at 100 µM [5] of the same compound?
**A.** -62%

**Q.** What about the growth at 0.01 µM (K562) of the same compound?
**A.** 86%

**Q.** What about the growth at 0.01 µM [6] of the same compound?
**A.** 105%

**Q.** And the growth at 10 µM (NCI-H522)?
**A.** -75%

**Q.** And the GI50 (786-0; read-out: GI50)?
**A.** 257 nM

**Q.** What about the CC50 (786-0; [15]) of the same compound?
**A.** 4060 nM

**Q.** And the TGI (786-0; read-out: TGI)?
**A.** 1250 nM

**Q.** What about the GI50 (786-0; read-out: pGI50 (converted)) of the same compound?
**A.** 257 nM

**Q.** And the CC50 (786-0; [16])?
**A.** 4070 nM

**Q.** What about the TGI (786-0; read-out: pTGI (converted)) of the same compound?
**A.** 1260 nM

**Q.** What about the growth at 10 µM [7] of the same compound?
**A.** -83%

**Q.** And the growth at 1 µM [8]?
**A.** 92%

**Q.** And the growth at 10 µM (NCI-H23)?
**A.** -59%

**Q.** What about the growth at 1 µM [9] of the same compound?
**A.** 29%

**Q.** And the growth at 1 µM (Malme-3M [10])?
**A.** 103%

**Q.** And the growth at 10 µM (U-251)?
**A.** -67.5%

**Q.** What about the growth at 10 µM (SK-MEL-5) of the same compound?
**A.** -92%

**Q.** What about the GI50 ([11]; read-out: GI50) of the same compound?
**A.** 31 nM

**Q.** What about the LC50 ([11]; read-out: LC50) of the same compound?
**A.** 31200 nM

**Q.** What about the TGI ([11]; read-out: TGI) of the same compound?
**A.** 601 nM

**Q.** What about the GI50 ([11]; read-out: pGI50 (converted)) of the same compound?
**A.** 30.9 nM

**Q.** And the LC50 ([11]; read-out: pLC50 (converted))?
**A.** 30900 nM

**Q.** And the TGI ([11]; read-out: pTGI (converted))?
**A.** 603 nM

**Q.** What about the growth at 100 µM (SK-MEL-2) of the same compound?
**A.** -83%

**Q.** What about the growth at 0.1 µM [12] of the same compound?
**A.** 104%

**Q.** And the growth at 10 µM (T47D)?
**A.** -56%

**Q.** And the growth at 100 µM [13]?
**A.** -75%

**Q.** What about the LC50 [14] of the same compound?
**A.** 6400 nM

**Q.** And the GI50 ([14]; read-out: GI50)?
**A.** 1320 nM

**Q.** What about the TGI ([14]; read-out: TGI) of the same compound?
**A.** 2910 nM

**Q.** What about the GI50 ([14]; read-out: pGI50 (converted)) of the same compound?
**A.** 1320 nM

**Q.** And the CC50 [14, 16]?
**A.** 6460 nM

**Q.** And the TGI ([14]; read-out: pTGI (converted))?
**A.** 2880 nM
